A selection: hits, their analogues and other compounds. The true share with any hit is near 9.3%.
PostGolgi yeast: growth inhibition of a yeast mutant, post-Golgi transport screen | AID 739 | hit rate 0.9% among 98,000 | inhibition, % at 10 µM | post-Golgi transport phenotypic cell assay;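 note: yeast cells grown in 1536-well plates; yeast grown about 18 h at 30C before absorbance read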
hDAT+cocaine: modulates human dopamine transporter uptake under cocaine; AID 449768; LLC-PK1 hDAT cells, [14C]-dopamine uptake with cocaine IC80; actives deviate in either direction; hit rate 1.3% among 110,000; Q01959; B-score at 10 µM;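 active = Z score or B-score, a plate-position-corrected score, falls beyond the plate's 99.7% confidence bounds, in either direction; inactive = both scores lie inside the 99.7% bounds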;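 note: scored against the spread of the other compound wells on the same plate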
D1 mod: allosterically modulates the human D1 dopamine receptor. B-score at 10 µM. HEK293 D1, CRE-luciferase, dopamine EC30 potentiation; actives deviate in either direction. hit rate 5.9% among 58,000. P21728;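 active = luminescence count or its row- and column-corrected plate score outside the 99.7% band of the plate's sample wells, on either side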
Target sequence (P21728 whole entry, looked up): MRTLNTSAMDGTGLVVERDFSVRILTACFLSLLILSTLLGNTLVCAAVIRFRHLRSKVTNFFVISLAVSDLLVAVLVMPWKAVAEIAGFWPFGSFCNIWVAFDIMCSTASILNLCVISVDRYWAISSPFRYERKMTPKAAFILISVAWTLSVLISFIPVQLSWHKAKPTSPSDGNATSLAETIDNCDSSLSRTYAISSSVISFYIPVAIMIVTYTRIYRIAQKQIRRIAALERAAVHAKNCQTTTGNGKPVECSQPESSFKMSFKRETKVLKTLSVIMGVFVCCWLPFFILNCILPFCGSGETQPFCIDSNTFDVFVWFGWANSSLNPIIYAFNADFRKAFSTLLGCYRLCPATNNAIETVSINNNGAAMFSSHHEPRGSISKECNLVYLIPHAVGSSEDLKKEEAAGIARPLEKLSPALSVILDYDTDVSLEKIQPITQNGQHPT
PostGolgi ctrl: yeast control strain growth, post-Golgi counter-screen | efflux-deficient yeast background strain, growth absorbance A615, 16 h | inhibition, % at 10 µM | hit rate 5% among 98,000
E coli WT exp: blocks growth of wild type E. coli BW25113 | OD600 absorbance | hit rate 0.15% among 98,000 | AID 710 | growth inhibition, % at 100 µM;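 active = growth inhibition above about 50% at one test dose, limit read from the data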;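 note: growth measured after 20 h incubation at 37 °C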
tolC growth inh: E. coli tolC mutant growth inhibition. E. coli BW25113 tolC mutant growth, OD615. growth inhibition, % at 10 µM (by protocol). hit rate 2.2% among 65,000. AID 573;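 active = growth inhibition at or above a cutoff equal to the mean over every tested compound plus 3 SD, cut at about 60% in these data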;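 note: growth measured after 20 h incubation at 37 °C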
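System: E. coli ΔtolC::kan strain BW25113; Buffer or medium: LB broth supplemented with 50 µg/mL kanamycin; Compound: 10 µM final, single dose; Incubation: bacterial growth with compound for 20 h at 37 °C; Signal: A615 absorbance measurement; Evaluation: growth inhibition in percent.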
D1 mod confirm: confirmation of human D1 dopamine receptor allosteric modulators; hit rate 88% among 2,200; luminescence at 10 µM; HEK293 D1 CRE-luciferase, dopamine EC30 potentiation; hits give high values; AID 642; shares compounds with D1 mod;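 active = luminescence in either of two replicates above the same-plate mean plus 3 SD of the low-dose dopamine control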
D1 no dopamine: activates D1 CRE-luciferase signal without dopamine present | HEK293 D1 CRE-luciferase, luminescence, no dopamine; hits give high values | AID 646 | hit rate 0.8% among 1,900 | shares compounds with D1 mod | luminescence at 10 µM; in the data active = luminescence above about 3900
Isoprot counter: alters isoproterenol CRE-luciferase response in HEK293 cells; HEK293 D1 CRE-luciferase, isoproterenol EC30 counter-screen; AID 647; shares compounds with D1 mod; hit rate 63% among 2,200; calls only at 10 µM;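 active = luminescence in either replicate above plate mean of wells with a partly effective reference agonist dose plus 3 SD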;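 note: isoproterenol raises cAMP through native beta-adrenoceptor Gs so signal bypasses D1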
The depositor's hits bear a star; i = inactive; · = no result shown; + = active, no number. Cut-off read from the data, not from the text of the source, unless noted: active = inhibition above about 30%; inactive = the rest.

SMILES	PostGolgi yeast	hDAT+cocaine	D1 mod	PostGolgi ctrl	E coli WT exp	tolC growth inh	D1 mod confirm	D1 no dopamine	Isoprot counter
CCCOn1c(OCC(C)C)nc2ccccc2c1=O	-1.7	-1.54	4.46*	15.4	9.0	26.3	12220*	1508	+
CCN(CCNC(=O)CC1Oc2ccccc2NC1=O)c1ccccc1 (stereo not drawn)	-0.3	-1.19	3*	9.6	2.0	11.2	4876	1496	i
O=C(CC1Oc2ccccc2NC1=O)NC1CC1 (stereo not drawn)	1.3	·	-0.329	2.2	-11.0	-14.7	·	·	·
C/C=C/CSc1nc2c(c(=O)[nH]c(=O)n2C)n1Cc1ccc(C)cc1	-3.6	0.996	19.6*	19.7	-1.0	5.3	16484*	1496	+
CCCc1nc(N)c(C#N)c(-c2ccco2)c1CC	23.9	0.0149	6.72*	26.0	-1.0	5.0	9040*	1564	+
CCOc1cc2[nH]c(=O)n(Cc3cccc(OC)c3)c(=O)c2cc1OCC	-1.8	0.0173	17.4*	7.5	-4.0	3.8	22168*	1776	+
COc1ccc(-c2nc(CSCC(=O)N3CCN(c4cccc(C)c4)C(C)C3)c(C)o2)cc1OC (stereo not drawn)	-8.7	·	11.6*	21.0	-15.0	23.7	12288*	·	+
CNc1nc(C)c(C(=O)OCc2ccccc2)s1	21.3	2.01	17.6*	6.0	3.0	2.1	16572*	1592	+
COc1ccc(-c2nc(CSCC(=O)N3CCc4ccccc4C3)c(C)o2)cc1OC	5.7	1.91*	7.84*	21.4	0.0	9.9	7660	1528	+
Cc1ccc2nsnc2c1S(=O)(=O)N1CCOCC1	19.8	-0.619	·	0.0	7.0	·	·	·	·
O=C(O)CCCNCc1ccccc1F	-1.0	0.487	-1.25	20.9	-11.0	-4.2	·	·	·
CCCC/C=C/C(NC(=O)c1ccc(C(=O)OC)cc1)c1ccccc1 (stereo not drawn)	·	-0.512	·	·	·	·	·	·	·
Cn1c(=O)c2c(nc(SCCCO)n2Cc2ccccc2Cl)n(C)c1=O	4.9	-0.912	3.87*	4.4	6.0	3.0	6636*	1528	i
COCCN1CC(O)=C(c2nc3ccccc3c(=O)[nH]2)C1=N	-15.5	0.00797	6.79*	9.0	-2.0	4.0	5256	1884	i
COCc1[nH][nH]c(=O)c1C=Nc1ccc(Oc2ccccc2)cc1	19.2	0.745	·	-5.2	25.0	·	·	·	·
CN1CCc2c(sc3c2c(=O)n(-c2ccccc2)c2n[nH]c(=S)n32)C1	2.3	-1.25	·	4.5	-2.0	·	·	·	·
CCOc1ccc(CC(=O)C2C(=O)CCCC2=O)cc1OCC	-2.4	0.0284	4.28*	14.7	-3.0	-10.2	10588*	1684	+
N#C/C(=C1/CCCCCN1)c1nc2ccccc2s1	-3.6	-0.27	6.17*	3.2	-8.0	7.4	8248*	1304	+
COc1ccc(C(=O)Nc2cccc(/C(C)=N/NC(=O)c3ccc([N+](=O)[O-])cc3)c2)cc1OC	0.8	0.0813	·	6.8	1.0	·	·	·	·
Cc1ccc(O)c(C(=O)c2cnc3c(c2)CN(C)C(=O)N3)c1	-9.7	0.436	·	5.1	2.0	·	·	·	·
CCCCn1c(SCc2ccc(Cl)cc2)nc2c1c(=O)[nH]c(=O)n2C	15.1	-0.114	7.4*	16.6	-20.0	-5.3	25640*	1752	+
CCOC(=O)c1sc(-c2ccccc2)cc1N	3.7	0.454	6.1*	21.2	0.0	14.0	12680*	1780	i
CCN(CC)CCOc1nnc(-c2ccc(C)cc2)c2ccccc12	-9.9	0.781	·	2.6	1.0	·	·	·	·
CCCCCCn1c(NCC)nc2c1c(=O)[nH]c(=O)n2C	13.3	-1.13	5.31*	9.9	5.0	-17.1	9696*	1604	+
Nc1nc(Nc2ccccc2Br)nc(C(F)(F)F)n1	3.3	-0.755	7.29*	9.9	6.0	5.7	15052*	1632	+
SMILES	PostGolgi yeast	hDAT+cocaine	D1 mod	PostGolgi ctrl	E coli WT exp	tolC growth inh	D1 mod confirm	D1 no dopamine	Isoprot counter
COC(=O)CN(c1ccccn1)S(=O)(=O)c1ccccc1	13.3	-0.17	5.23*	11.6	-5.0	-22.1	5664	1588	i
CCOC(=O)c1c(N)sc(-c2ccccc2)c1C	·	0.474	·	·	·	·	·	·	·
COC(=O)C1CCN(S(=O)(=O)c2c(C)n(C)c(=O)n(C)c2=O)CC1	-0.2	-1.02	1.43*	14.5	2.0	-9.1	7080	1560	i
Cc1ccc2c(n1)CC(C)(C)CC2=O	6.3	-0.391	·	-0.4	1.0	·	·	·	·
CCNc1nc(SCc2ccccc2)nc(N2CCOCC2)n1	14.8	0.00252	22.5*	13.6	2.0	65.8*	17404*	·	+
CNCCCOc1ccc(C)cc1Br	-4.8	0.132	·	5.5	2.0	·	·	·	·
O=C(O)c1[nH]c2ccc(Cl)cc2c1CC(=O)N1CCN(c2ccccc2)CC1	1.8	-0.187	3.06*	-1.2	4.0	50.4	5332	1412	i
COc1cccc(-c2nc(N3CCN(Cc4ccccc4)CC3)c3ccccc3n2)c1O	·	·	·	·	·	4.1	·	·	·
CCOC(=O)c1cnc(-n2nc(C)cc2C)nc1Nc1cccc(C(=O)O)c1	13.8	-0.821	4.34*	27.5	-1.0	31.7	9100*	1376	i
COc1cccc(Nc2nc(N)nc(C(F)(F)F)n2)c1	5.7	-0.555	11.2*	9.9	20.0	3.1	14320*	1712	+
C=CCOc1ccc(/C(CC)=N/O)c(OC)c1	16.5	1.4	3.41*	2.6	2.0	-0.3	8264*	1700	i
COc1ccc(-n2c(NC(=O)c3ccco3)c(C#N)c3nc4ccccc4nc32)cc1	6.1	-0.143	0.699	9.1	0.0	29.7	·	·	·
COc1ccc(NC2CS(=O)(=O)CC2NCc2ccccc2)cc1 (stereo not drawn)	·	0.0416	·	·	·	·	·	·	·
c1cnc2c(SCc3ccc(-c4nnco4)cc3)cccc2c1	10.4	1.6	5.25*	19.3	3.0	11.4	8332*	·	+
CCNc1nc(NCC)nc(OCCOC(=O)c2ccccc2)n1	9.4	0.0615	6.86*	1.7	-8.0	6.6	16012*	1704	+
Cc1cccc2sc(NC(=O)CN(C)S(=O)(=O)c3cccs3)nc12	-2.7	1.64	-0.52	23.0	-9.0	11.2	·	·	·
